EC50 and Activity data for three molecules are collected here from ChEMBL document CHEMBL4304816, “A Novel Biphenyl-based Chemotype of Retinoid X Receptor Ligands Enables Subtype and Heterodimer Preferences” (ACS Med Chem Lett, 2019).

The source made the active and inactive calls. The rule behind the calls is not given here.

Holding throughout (format): cell-based
Assay [1] has as its target T1, Retinoic acid receptor RXR-beta (Homo sapiens, UniProt P28702).
T1 sequence (P28702 whole entry): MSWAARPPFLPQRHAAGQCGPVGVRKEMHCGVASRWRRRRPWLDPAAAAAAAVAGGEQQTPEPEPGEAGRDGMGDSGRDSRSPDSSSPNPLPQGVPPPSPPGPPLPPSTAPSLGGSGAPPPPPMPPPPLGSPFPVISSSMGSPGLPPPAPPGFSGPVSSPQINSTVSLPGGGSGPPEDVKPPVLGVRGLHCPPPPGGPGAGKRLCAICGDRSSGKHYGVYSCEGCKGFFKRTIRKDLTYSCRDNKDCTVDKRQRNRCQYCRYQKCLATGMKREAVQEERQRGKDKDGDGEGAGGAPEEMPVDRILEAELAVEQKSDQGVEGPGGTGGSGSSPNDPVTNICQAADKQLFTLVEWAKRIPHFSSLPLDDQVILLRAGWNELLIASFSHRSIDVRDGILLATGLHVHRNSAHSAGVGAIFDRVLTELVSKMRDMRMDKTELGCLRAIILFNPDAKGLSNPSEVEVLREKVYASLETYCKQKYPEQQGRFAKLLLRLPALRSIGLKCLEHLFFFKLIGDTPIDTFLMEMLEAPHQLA
The assay can be described thus: Agonist activity at Gal4-LBD fused RXRbeta (unknown origin) expressed in HEK293T cells after 14 to 16 hrs by dual-Glo luciferase assay. An outline of the steps:
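Gal4-hybrid RXRα/β/γ reporter gene assays in HEK293T cells. Fold activation is the maximal fold activation versus 0.1% DMSO.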

The target in assay [2] is T2, Retinoic acid receptor gamma (Homo sapiens) (UniProt P13631).
T2 sequence (whole entry): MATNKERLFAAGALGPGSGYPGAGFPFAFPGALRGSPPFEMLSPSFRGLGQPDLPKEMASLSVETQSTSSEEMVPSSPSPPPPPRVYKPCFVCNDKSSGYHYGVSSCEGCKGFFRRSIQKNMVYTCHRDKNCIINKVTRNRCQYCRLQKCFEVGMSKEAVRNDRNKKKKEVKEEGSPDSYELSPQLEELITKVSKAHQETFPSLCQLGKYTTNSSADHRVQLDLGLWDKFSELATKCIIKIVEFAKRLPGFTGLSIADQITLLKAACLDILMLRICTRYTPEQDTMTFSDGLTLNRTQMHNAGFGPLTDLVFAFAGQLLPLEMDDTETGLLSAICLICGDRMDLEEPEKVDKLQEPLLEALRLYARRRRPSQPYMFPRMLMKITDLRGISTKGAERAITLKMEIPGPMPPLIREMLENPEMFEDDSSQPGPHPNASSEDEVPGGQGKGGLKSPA
The assay can be described thus: Agonist activity at Gal4-LBD fused RARgamma (unknown origin) expressed in HEK293T cells after at 10 uM 14 to 16 hrs by dual-Glo luciferase assay. The method, boiled down:
(§1)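 Gal4-hybrid reporter gene selectivity panel of related nuclear receptors (PPARα/β/γ, RARα/β/γ) in HEK293T cells. Activity is read as mean fold activation versus 0.1% DMSO vehicle, n ≥ 2.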

The target of assay [3] is T3, Peroxisome proliferator-activated receptor gamma (Homo sapiens) (UniProt P37231).
T3 sequence (whole entry): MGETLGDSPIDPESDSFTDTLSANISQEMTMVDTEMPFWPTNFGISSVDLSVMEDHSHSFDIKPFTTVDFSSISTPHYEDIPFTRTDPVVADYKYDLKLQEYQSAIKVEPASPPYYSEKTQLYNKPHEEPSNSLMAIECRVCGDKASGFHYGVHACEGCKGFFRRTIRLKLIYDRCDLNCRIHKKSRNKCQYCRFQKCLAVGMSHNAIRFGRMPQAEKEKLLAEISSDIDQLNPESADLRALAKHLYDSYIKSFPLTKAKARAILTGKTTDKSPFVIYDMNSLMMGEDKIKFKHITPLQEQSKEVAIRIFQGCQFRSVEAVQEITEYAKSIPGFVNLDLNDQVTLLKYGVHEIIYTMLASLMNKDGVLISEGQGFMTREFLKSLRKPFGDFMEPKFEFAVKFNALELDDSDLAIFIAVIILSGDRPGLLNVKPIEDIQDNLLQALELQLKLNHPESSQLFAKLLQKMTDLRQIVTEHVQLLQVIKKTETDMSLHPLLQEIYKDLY
The assay can be described thus: Agonist activity at Gal4-LBD fused PPARgamma (unknown origin) expressed in HEK293T cells at 10 uM after 14 to 16 hrs by dual-Glo luciferase assay. An outline of the steps:
as §1

In assay [4] the target is T4, Peroxisome proliferator-activated receptor delta (Homo sapiens) (UniProt Q03181).
T4 sequence (whole entry): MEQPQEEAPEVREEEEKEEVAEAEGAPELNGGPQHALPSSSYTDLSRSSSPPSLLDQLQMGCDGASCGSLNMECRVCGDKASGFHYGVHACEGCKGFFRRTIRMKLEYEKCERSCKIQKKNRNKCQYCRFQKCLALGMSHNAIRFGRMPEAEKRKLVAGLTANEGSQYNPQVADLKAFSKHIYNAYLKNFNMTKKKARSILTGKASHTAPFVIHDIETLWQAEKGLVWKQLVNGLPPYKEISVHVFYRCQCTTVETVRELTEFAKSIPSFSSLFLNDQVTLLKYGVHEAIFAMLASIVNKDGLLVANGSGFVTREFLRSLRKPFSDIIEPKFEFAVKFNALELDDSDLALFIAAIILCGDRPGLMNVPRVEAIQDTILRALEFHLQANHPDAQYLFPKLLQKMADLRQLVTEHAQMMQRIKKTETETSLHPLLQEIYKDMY
The assay can be described thus: Agonist activity at Gal4-LBD fused PPARbeta (unknown origin) expressed in HEK293T cells at 10 uM after 14 to 16 hrs by dual-Glo luciferase assay. The method, boiled down: as §1

For assay [5], the target named is T5, Retinoic acid receptor alpha (Homo sapiens) (UniProt P10276).
T5 sequence (whole entry): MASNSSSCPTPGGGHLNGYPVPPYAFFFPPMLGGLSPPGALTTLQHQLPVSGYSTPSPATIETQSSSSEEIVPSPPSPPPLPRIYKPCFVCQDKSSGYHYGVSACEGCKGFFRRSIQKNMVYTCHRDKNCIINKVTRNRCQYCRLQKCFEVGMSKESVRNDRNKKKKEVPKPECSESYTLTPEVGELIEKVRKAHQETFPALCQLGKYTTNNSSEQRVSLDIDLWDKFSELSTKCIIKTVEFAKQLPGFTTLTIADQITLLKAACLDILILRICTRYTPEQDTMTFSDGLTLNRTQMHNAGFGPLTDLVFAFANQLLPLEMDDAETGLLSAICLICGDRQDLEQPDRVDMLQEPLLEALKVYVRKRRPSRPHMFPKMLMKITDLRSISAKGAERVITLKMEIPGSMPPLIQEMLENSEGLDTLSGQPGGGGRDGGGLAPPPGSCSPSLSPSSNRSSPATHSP
The assay can be described thus: Agonist activity at Gal4-LBD fused RARalpha (unknown origin) expressed in HEK293T cells at 10 uM after 14 to 16 hrs by dual-Glo luciferase assay. An outline of the steps:
as §1

Regarding `Cc1cc(-c2ccc(C(=O)O)cc2)cc(C(C)(C)C)c1`, in assay [1], the EC50 amounted to 12 µM.
Turning to `Cc1cc(-c2cc(C(F)(F)F)cc(C(F)(F)F)c2)ccc1CC(=O)O`, the result in assay [2], in assay [3], in assay [4] and in assay [5] was Active. In assay [1], this molecule yielded an EC50 of 0.29 µM.
Regarding `Cc1cc(-c2cc(C(C)(C)C)cc(C(C)(C)C)c2)ccc1C(=O)O`, the result in assay [2], in assay [3], in assay [4] and in assay [5] was Active. In assay [1], the response was half-maximal at 6.6 µM (EC50).
